Measurements: PubChem BioAssay
The source made the active and inactive calls.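 How the source made its calls, unless noted: active means fluorescence slope after compound addition differing from the mean of all tested samples at 99.7% confidence, mostly higher but some lower; inactive means the rest.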

Key:
[1] = inhibitors of TNFa-induced NFkB p65 translocation, primary screen, imaging, HUVEC, MLSMR starter and 10KST1 sets (AID 438;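 active means inhibition above 20% together with a positive visual image hit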;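 further: compound added about 3h40 before a 20 min TNFalpha stimulation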;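 on inhibition: signal is the nuclear over cytoplasmic p65 intensity ratio per well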); conditions: HUVEC TNFa-induced p65 nuclear translocation; cell count: measured here: nuclei count (cytotoxicity indicator), at 2.08 µM; inhibition: at 2 µM, stronger effect = higher value, 0% TNFa-plus-vehicle, 100% no-TNFa wells
[2] = reduction of polyQ htt aggregates in cells – imaging, exon1htt(103Q)mCFP cells, high-content imaging, primary screen (AID 483;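 active means visual image review flags a hit and inhibition of aggregation exceeds 20%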;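 further: compound exposure lasted 3 days before fixation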;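 on nuclei count: percent of the per-plate median nuclei count of sample wells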); conditions: exon1htt(103Q)mCFP cell line, aggregate imaging, at 2 µM; inhibition of aggregation: stronger effect = higher value; nuclei count: measured here: cell count, toxicity
[3] = endothelial E-selectin expression blockers – imaging, HUVEC, immunofluorescence, MLSMR starter and 10KST1 sets, primary screen (AID 487;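 active means visually confirmed hit in the image check and inhibition above 20%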;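 on inhibition: signal is fraction of cell area covered by stained E-selectin grains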;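 on nuclei count: 100% = median nuclei count of all wells on the same plate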); conditions: HUVEC TNFalpha-induced E-selectin immunofluorescence imaging, at 2 µM; inhibition: stronger effect = higher value; nuclei count: measured here: cell number, toxicity
[4] = biological target: Voltage-gated potassium channel subunit beta-2 (Rattus norvegicus) (UniProt P62483); experiment: inhibitors of rat Kvbeta2 reductase activity – biochemical, NADPH fluorescence, primary screen (AID 622;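 active means fluorescence slope higher than the sample average by over 3 SD, cut at about -0.22 in these data, passing the limit was not always enough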;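 further: slope of raw intensity against log time taken from 70 to 1610 s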); conditions: recombinant KvBeta, 4-cyanobenzaldehyde reduction, at 10 µM, stronger effect = higher value
[5] = biological target: Voltage-gated potassium channel subunit beta-2 (Rattus norvegicus) (UniProt P62483); experiment: enhancers of rat Kvbeta2 NADPH turnover – biochemical, NADPH fluorescence, primary screen (AID 623;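 active means NADPH fluorescence slope more negative than the mean of all samples by about 3 SD, 99.7% confidence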;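 further: fluorescence intensity change per second fitted from 20 to 320 s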); conditions: Recombinant KvBeta, NADPH fluorescence decrease slope, 10 min; at 10 µM; stronger effect = lower value
[6] = biological target: Muscarinic acetylcholine receptor M4 (Homo sapiens) (UniProt P08173); experiment: M4-linked GIRK flux change, two-sided – cell-based, HEK293 M4/GIRK, thallium flux, BTC-AM, M4 allosteric agonist project, primary screen (AID 625); conditions: at 10 µM, actives lie on both sides;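 further: thallium influx through GIRK channels coupled to M4 in HEK293 cells with BTC-AM dye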
In short: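 System: HEK293 cells with M4 receptor and GIRK channels | Incubation: Cells overnight at 37 °C, BTC-AM loading 1 h, reads 2 min total | Technique: Kinetic BTC-AM fluorescence sampled at 1 Hz, 10 s pre-addition baseline | Measure: Post-addition slope, 15–24 s, of baseline-normalized fluorescence | Control set: Carbachol positive, DMSO negative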

[7] = blockers of RIG-like receptor reporter activation – cell-based, Sendai virus stimulus, luciferase, 10K MLSCN set, TLR/RLR signaling modifier project, primary screen (AID 602276;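 active means inhibition at or above 50% at 10 µM; inactive means inhibition below 50%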;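 further: firefly luciferase from ISG56 promoter only with Renilla not read in this screen; 0% = Sendai virus plus DMSO and 100% = medium plus DMSO without virus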); conditions: HEK293 RL24 IRF3 luciferase reporter, at 10 µM, stronger effect = higher value
[8] = TLR3 IRF3 reporter activation blockers – cell-based, poly I:C stimulus, luciferase, 10K MLSCN set, primary screen (AID 602277;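 active means inhibition of the reporter signal at or above 50%; inactive means inhibition below 50%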); conditions: HEK293-TLR3 RL24 IRF3 luciferase reporter, at 10 µM, stronger effect = higher value

Voltage-gated potassium channel subunit beta-2 (Rattus norvegicus), sequence (P62483 whole entry, looked up): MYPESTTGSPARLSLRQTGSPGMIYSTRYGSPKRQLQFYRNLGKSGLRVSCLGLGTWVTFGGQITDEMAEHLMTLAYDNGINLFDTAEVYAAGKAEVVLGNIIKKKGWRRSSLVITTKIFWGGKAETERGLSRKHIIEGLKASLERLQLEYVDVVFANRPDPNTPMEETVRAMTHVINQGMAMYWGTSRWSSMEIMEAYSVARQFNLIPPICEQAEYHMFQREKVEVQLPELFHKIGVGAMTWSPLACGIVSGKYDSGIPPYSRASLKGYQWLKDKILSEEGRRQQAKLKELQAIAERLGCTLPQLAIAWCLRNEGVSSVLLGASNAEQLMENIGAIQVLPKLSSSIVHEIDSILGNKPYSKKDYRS
Muscarinic acetylcholine receptor M4 (Homo sapiens), sequence (P08173 whole entry, looked up): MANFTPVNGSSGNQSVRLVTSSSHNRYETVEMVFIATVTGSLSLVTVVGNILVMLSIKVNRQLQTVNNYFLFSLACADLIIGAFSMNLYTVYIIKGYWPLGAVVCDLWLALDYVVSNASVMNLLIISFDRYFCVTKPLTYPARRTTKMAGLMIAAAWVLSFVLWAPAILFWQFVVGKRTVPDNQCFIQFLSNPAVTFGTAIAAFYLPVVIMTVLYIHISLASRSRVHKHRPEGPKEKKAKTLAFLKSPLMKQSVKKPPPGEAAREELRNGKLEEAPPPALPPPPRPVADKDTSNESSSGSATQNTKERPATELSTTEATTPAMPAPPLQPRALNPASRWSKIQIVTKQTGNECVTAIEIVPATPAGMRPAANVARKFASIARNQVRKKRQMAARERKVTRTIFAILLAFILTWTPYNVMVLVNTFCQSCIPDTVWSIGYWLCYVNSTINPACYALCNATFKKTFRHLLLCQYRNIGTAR

With O=C(Nc1ccc(Cl)cc1)C1CC=CCC1C(=O)OCC(F)(F)C(F)F (stereo not drawn) the cell count [1] was 628, the inhibition [1] was 8.2% (inactive) and the inhibition of aggregation [2] was 31.1% (inactive). For the same molecule, the nuclei count [2] was 88%, the inhibition [3] was -17.6% (inactive) and the nuclei count [3] was 96.7%. For the same molecule, the fluorescence slope [4] was -0.319 (inactive), the NADPH fluorescence slope [5] was -7e-05 (inactive) and the fluorescence slope [6] was 0.00812 (inactive). For the same molecule, the inhibition [7] was 11.2% (inactive) and the inhibition [8] was 3.19% (inactive).
In the case of C/C(CC(O)(/C=N/O)c1ccccc1)=N\O (stereo not drawn), the cell count [1] is reported as 343, the inhibition [1] is reported as 2.4% (inactive) and the inhibition of aggregation [2] is reported as 4% (inactive). For the same molecule, the nuclei count [2] was 97%, the inhibition [3] was -60.1% (inactive) and the nuclei count [3] was 120%. The fluorescence slope [4] was -0.569 (inactive), the NADPH fluorescence slope [5] was -5.8e-05 (inactive) and the fluorescence slope [6] was 0.00371 (inactive). The inhibition [7] was 14.3% (inactive) and the inhibition [8] was 15.7% (inactive).
With CCn1nc(C(=O)OCC(=O)c2cc(C)n(Cc3cccs3)c2C)c2ccccc2c1=O the cell count [1] was 381, the inhibition [1] was -2.1% (inactive) and the inhibition of aggregation [2] was 25.7% (inactive). The nuclei count [2] was 90.2%, the inhibition [3] was -97.8% (inactive) and the nuclei count [3] was 113%. The fluorescence slope [4] was -0.556 (inactive), the NADPH fluorescence slope [5] was 0.000162 (inactive) and the fluorescence slope [6] was 0.00739 (inactive). For the same molecule, the inhibition [7] was 19.8% (inactive) and the inhibition [8] was 7.59% (inactive).
With O=C(CP(=O)(c1ccccc1)c1ccccc1)N1CCCCC1 the cell count [1] was 378, the inhibition [1] was 6.6% (inactive) and the inhibition of aggregation [2] was -16% (inactive). For the same molecule, the nuclei count [2] was 105%, the inhibition [3] was -29.8% (inactive) and the nuclei count [3] was 107%. For the same molecule, the fluorescence slope [4] was -0.528 (inactive), the NADPH fluorescence slope [5] was -1.9e-05 (inactive) and the fluorescence slope [6] was 0.00576 (inactive). For the same molecule, the inhibition [7] was 18% (inactive) and the inhibition [8] was 22.1% (inactive).
In the case of CCc1nc(C)c(-c2ccccc2)c(=O)[nH]1, the cell count [1] is reported as 211, the inhibition [1] is reported as 0.8% (inactive) and the inhibition of aggregation [2] is reported as 5.5% (inactive). For the same molecule, the nuclei count [2] was 97.2%, the inhibition [3] was -99.3% (inactive) and the nuclei count [3] was 102%. For the same molecule, the fluorescence slope [4] was -0.567 (inactive), the NADPH fluorescence slope [5] was -7.1e-06 (inactive) and the fluorescence slope [6] was 0.00452 (inactive). For the same molecule, the inhibition [7] was -0.853% (inactive) and the inhibition [8] was 3.2% (inactive).
For O=C(Cn1nc(C(F)(F)F)c2c1CCCC2)NCCN1CCOCC1, the cell count [1] was 584, the inhibition [1] was -6.8% (inactive) and the inhibition of aggregation [2] was -26.7% (inactive). For the same molecule, the nuclei count [2] was 103%, the inhibition [3] was -8.6% (inactive) and the nuclei count [3] was 93.4%. The fluorescence slope [4] was -0.516 (inactive), the NADPH fluorescence slope [5] was -0.00011 (inactive) and the fluorescence slope [6] was 0.00274 (inactive). The inhibition [7] was 17.5% (inactive) and the inhibition [8] was 25.2% (inactive).
In the case of COc1ccc(-n2c(SCCC(=O)O)nnc2-c2ccncc2)cc1, the cell count [1] is reported as 359, the inhibition [1] is reported as -6.2% (inactive) and the inhibition of aggregation [2] is reported as -2.3% (inactive). The nuclei count [2] was 98.2%, the inhibition [3] was -27.4% (inactive) and the nuclei count [3] was 127%. For the same molecule, the fluorescence slope [4] was -0.56 (inactive), the NADPH fluorescence slope [5] was 4e-06 (inactive) and the fluorescence slope [6] was 0.00569 (inactive). The inhibition [7] was 18% (inactive) and the inhibition [8] was 36.6% (inactive).
In the case of COc1cc(C2C(C#N)=C(N)OC3=C2C(=O)CCC3)ccc1OC(=O)N1CCOCC1 (stereo not drawn), the cell count [1] is reported as 503, the inhibition [1] is reported as -34.2% (inactive) and the inhibition of aggregation [2] is reported as -16.1% (inactive). For the same molecule, the nuclei count [2] was 93.7%, the inhibition [3] was -20.8% (inactive) and the nuclei count [3] was 101%. For the same molecule, the fluorescence slope [4] was -0.37 (inactive), the NADPH fluorescence slope [5] was -7.7e-05 (inactive) and the fluorescence slope [6] was 0.00858 (inactive). The inhibition [7] was 8.74% (inactive) and the inhibition [8] was 6.55% (inactive).
